# Screening results from PubChem.
# Hits are enriched below; roughly 2.9% of the tested compounds scored in any of these assays.
# CAL PDZ FP-1: CAL PDZ peptide-binding inhibitors, primary screen, biochemical, fluorescence polarization, Cer-tagged CAL PDZ, HTS; Golgi-associated PDZ and coiled-coil motif-containing protein (Homo sapiens), Q9HD26; purified CAL PDZ, TMR-peptide fluorescence polarization, 1 h; inhibition, % at 20 µM; 0.02% of 330,000 active; AID 504414, 2011;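 active = highest replicate inhibition of at least 40%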;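 also: plate controls were DMSO neutral control wells for no effect and unlabeled competitor peptide control wells for full effect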
#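 System: tagged CAL PDZ domain. Schedule: 1 h room-temperature incubation prior to read. Signal: fluorescence polarization (mP). Measure: percent inhibition from loss of millipolarization.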
# CAL PDZ FP-2: untagged CAL PDZ binding inhibitors, primary screen, biochemical, fluorescence polarization, HTS. Golgi-associated PDZ and coiled-coil motif-containing protein (Homo sapiens), Q9HD26. inhibition, % at 24.9 µM. purified CAL PDZ, TMR-peptide fluorescence polarization, 1 h. 0.92% of 300,000 active;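 active = mean inhibition of at least 30% with at least half of replicates also reaching 30%; inconclusive = no clear call, values can overlap the other calls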;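 also: 0% = DMSO neutral control and 100% = excess unlabeled competitor peptide PRC23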
# SIRT5 inh: SIRT5 desuccinylase inhibitors, primary screen, biochemical, fluorescence imaging, single point, set 5; Purified SirT5, succinyl-peptide AMC, trypsin-coupled fluorescence; NAD-dependent protein deacylase sirtuin-5, mitochondrial (Homo sapiens), Q9NXA8; AID 652115, 2013; inhibition, % at 15 µM; 1.1% of 330,000 active; in the data active = inhibition above about 15%; inconclusive = no clear call, values can overlap the other calls
# ERAP1 HTS inh: human ERAP1 aminopeptidase inhibitors, primary screen, biochemical, single point, plate reader; 0.15% of 340,000 active; inhibition, % at 10.7 µM; Endoplasmic reticulum aminopeptidase 1 (Homo sapiens), Q9NZ08; recombinant ERAP1, Leu-AMC fluorescence, 60 min;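 active = mean replicate inhibition of at least 30%, or all replicates individually reaching that 30% level; inactive = mean below 30% and not every replicate reaching it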;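 also: 0% = neutral control wells and 100% = L-leucinethiol positive control wells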
# Target sequence (Q9NZ08 whole entry, looked up): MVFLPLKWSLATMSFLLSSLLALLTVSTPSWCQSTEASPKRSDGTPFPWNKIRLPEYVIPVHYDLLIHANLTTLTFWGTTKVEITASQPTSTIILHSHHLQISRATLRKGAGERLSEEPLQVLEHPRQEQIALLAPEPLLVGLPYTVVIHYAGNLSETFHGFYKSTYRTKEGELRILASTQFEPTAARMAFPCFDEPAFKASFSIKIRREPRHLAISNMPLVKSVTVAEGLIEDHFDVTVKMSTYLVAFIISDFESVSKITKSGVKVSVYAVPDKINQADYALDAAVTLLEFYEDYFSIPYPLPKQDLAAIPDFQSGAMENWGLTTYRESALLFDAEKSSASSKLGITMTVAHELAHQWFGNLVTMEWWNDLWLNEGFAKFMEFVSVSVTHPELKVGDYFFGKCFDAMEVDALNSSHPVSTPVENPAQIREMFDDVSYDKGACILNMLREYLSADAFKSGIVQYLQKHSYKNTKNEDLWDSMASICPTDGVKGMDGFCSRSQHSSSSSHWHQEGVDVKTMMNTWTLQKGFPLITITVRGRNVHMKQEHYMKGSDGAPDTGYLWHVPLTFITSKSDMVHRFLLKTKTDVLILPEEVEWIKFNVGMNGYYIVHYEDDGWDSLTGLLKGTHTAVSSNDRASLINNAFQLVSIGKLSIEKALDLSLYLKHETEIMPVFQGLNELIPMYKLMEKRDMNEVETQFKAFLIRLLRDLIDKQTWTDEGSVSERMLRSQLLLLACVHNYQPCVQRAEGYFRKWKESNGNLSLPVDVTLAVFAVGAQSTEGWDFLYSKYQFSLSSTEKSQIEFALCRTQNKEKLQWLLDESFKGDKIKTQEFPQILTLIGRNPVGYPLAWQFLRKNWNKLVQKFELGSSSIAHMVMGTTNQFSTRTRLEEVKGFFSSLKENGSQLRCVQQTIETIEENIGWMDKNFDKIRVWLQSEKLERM
# S100A4 inh HTS: inhibitors of S100A4-myosin IIA peptide binding, primary screen, biochemical, fluorescence polarization, TAMRA-MyoIIA peptide; 0.14% of 360,000 active; inhibition, % at 10.7 µM; AID 652163, 2013;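 active = mean inhibition of at least 70% across replicates, with every replicate also reaching that level; inconclusive = mean inhibition reaches 70% but some replicates fall short; inactive = mean inhibition below 70%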
#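 incubation = readout 5 min after mixing, signal stable up to 60 min | system = S100A4 monomer protein | buffer or medium = HEPES pH 7.2 with CaCl2, KCl, NaCl, DTT, Triton | benchmarks = neutral control DMSO, positive control TFP | also added = fluorescent myosin IIA peptide, 5 nM | compound dosing = one concentration per compound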
# DENV2 CPE: inhibitors of DENV2 cytopathic effect, primary screen, cell-based, plate reader, single concentration. DENV2-infected cells, cytopathic effect rescue. CPE inhibition, % at 9.99 µM. 1.7% of 350,000 active; in the data active = CPE inhibition above about 20%, passing the limit was not always enough; inconclusive = no clear call, values can overlap the other calls; tested in BHK-21 cells;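 also: 0% = median of neutral control wells and 100% = median of positive control wells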
# * marks the source's active call; other numbers are inactive results; ? = inconclusive; . = no result shown; ! = repeats disagree.
SMILES,CAL PDZ FP-1,CAL PDZ FP-2,SIRT5 inh,ERAP1 HTS inh,S100A4 inh HTS,DENV2 CPE
C[C@@H]1CN([C@H](C)CO)C(=O)Cc2cc(NS(=O)(=O)c3ccc(F)cc3)ccc2O[C@@H]1CN(C)S(=O)(=O)c1cn(C)cn1,.,.,-6,2,-5,10
CC(C)CC#Cc1ccc2c(c1)O[C@@H](CN(C)C(=O)C1CCCCC1)[C@H](C)CN([C@H](C)CO)S2(=O)=O,.,.,19*,8,9,-4
O=C(c1cccnc1)N1CC2(C1)[C@H](c1ccccc1)[C@@H](CO)N2C(=O)CC1CC1,.,.,0,0,10,-10
CCCC#Cc1cnc2c(c1)C(=O)N([C@@H](C)CO)C[C@@H](C)[C@@H](CN(C)C(=O)Cc1cccnc1)O2,.,.,8,1,4,13
CO[C@H]1CN(C)C(=O)c2cc(NC(=O)c3ccccc3)ccc2OC[C@@H](C)N(C)C[C@H]1C,.,.,1,0,-1,4
C=CC[C@@H](CC(=O)OC(C)(C)C)C(=O)OC[C@@H]1CCCN1C(=O)[C@@H](CC=C)CC(=O)N[C@@H](CO)Cc1ccccc1,0,-2,25*,3,11,-8
O=C(c1ccc(Cl)cc1)N1CCc2c([nH]c3ccccc23)C1C(F)(F)F (centres undefined),-1,.,3,5,-2,26*
COCC(=O)N1C[C@@H](C)[C@H](OC)CN(C)C(=O)c2cc(NC(=O)c3ccc(OC)cc3)ccc2OC[C@H]1C,.,.,.,.,5,14
CO[C@H]1CN(C)C(=O)c2cc(NC(=O)C3CCC3)ccc2OC[C@@H](C)N(Cc2ccc(F)cc2)C[C@@H]1C,.,.,6,-2,-10,-5
CC(C)C#Cc1cnc2c(c1)C(=O)N([C@H](C)CO)C[C@H](C)[C@H](CN(C)S(=O)(=O)c1cn(C)cn1)O2,.,.,-3,0,-5,-1
O=C(C[C@H]1C=C[C@H](NC(=O)NC2CCCCC2)[C@H](CO)O1)NCc1ccc(F)cc1,.,.,0,-1,-1,28*
Cc1cc(CNC(=O)Cc2c(F)cccc2Cl)nn1C,0,-6,23*,-1,4,-1
CCn1c(=O)c(C(=O)CN2CCN(S(=O)(=O)c3ccc(C)cc3C)CC2)c(N)n(Cc2ccccc2)c1=O,-1,.,23*,2,-1,.
C[C@H]1CN([C@@H](C)CO)C(=O)c2cc(NC(=O)Cc3ccccc3)ccc2O[C@H]1CN(C)S(=O)(=O)c1cccs1,.,.,2,3,-3,-4
Cc1cc(S(=O)(=O)Nc2ccc(C(=O)NCC3(N4CCCCC4)CCCCC3)cc2)ccc1F,-2,1,21*,-2,-3,8
O=C(NCCc1ccccc1)[C@H]1[C@H](CO)[C@H]2Cn3c(cccc3=O)[C@@H]1N2CC1CC1,.,.,0,-1,-2,?
Cc1noc(C)c1S(=O)(=O)N(C)C[C@@H]1OCCCC[C@@H](C)Oc2ccc(NS(=O)(=O)c3ccc(Cl)cc3)cc2C(=O)N([C@H](C)CO)C[C@H]1C,.,.,-2,1,-3,31*
CCCc1c(C(=O)N/N=C/C(C)=C/c2ccccc2)nnn1-c1nonc1N,-3,-4,0,0,1,-3
CCNC(=O)C[C@@H]1CC[C@H]2[C@@H](COC[C@H](O)CN2C(=O)CC)O1,.,.,-2,0,-25,48*
COC(=O)c1ccc(OCC(O)CN2CCc3cc(OC)c(OC)cc3C2c2ccccc2)cc1 (centres undefined),0,76*,-3,-2,-2,1
COC(=O)[C@@]12C[C@@H](CC(=O)NCCCN3CCCC3=O)C(=O)N(Cc3ccccc3)C1=CCC(C)(C)C2,.,.,-1,7,0,8
O=C(Nc1nnc([C@H]2C[C@H](O)[C@@H](CO)O2)s1)c1ccccc1F,.,.,3,7,4,29*
O=C(NCCN1CCC(n2c(=O)[nH]c3ccccc32)CC1)c1ccccc1,.,.,-3,-6,15,20*
Cc1c(C(=O)Nc2cccc(F)c2)cnn1-c1ccccc1,.,-1,-4,0,4,50*
Cc1ccc(S(=O)(=O)Nc2ccc3c(c2)C(=O)N([C@@H](C)CO)C[C@@H](C)[C@@H](CN(C)Cc2ccccc2)OCCCC[C@@H](C)O3)cc1,.,.,.,.,.,-27
SMILES,CAL PDZ FP-1,CAL PDZ FP-2,SIRT5 inh,ERAP1 HTS inh,S100A4 inh HTS,DENV2 CPE
CCCN(CC(=O)Nc1ccccc1OC)C(=O)c1ccccn1,0,74*,.,-1,-3,-2
Cc1cc(C)c(NC(=O)Cn2nnc(C(=O)NCc3cccs3)c2N)c(C)c1,-4,-1,.,.,.,.
C[C@@H]1CCCCO[C@@H](CN(C)C(=O)Nc2ccc(C(F)(F)F)cc2)[C@@H](C)CN([C@H](C)CO)C(=O)c2cc(NC(=O)Nc3ccc4c(c3)OCO4)ccc2O1,.,.,1,2,-1,1
CC(C)C[C@H]1CN(CCCC[C@H]2CNC(=O)C(=O)N2CCC2CCCCC2)C(=O)C(=O)N1CCc1ccccc1,.,.,-3,-5,-4,-5
CC(C)NC(=O)N1C[C@H]2[C@@H](c3ccccc31)[C@@H](CO)N2C(=O)c1ccccn1,.,.,1,2,9,115*
C[C@H]1CN([C@@H](C)CO)C(=O)c2cc(NC(=O)Cc3ccccc3)ccc2O[C@@H]1CN(C)Cc1ccc(Oc2ccccc2)cc1,.,.,17*,-2,-11,-1
O=C(c1ccccn1)N1CC[C@@H]2[C@@H](CO)Nc3ccc(-c4ccccc4)cc3[C@@H]21,.,.,.,1,-1,-10
Cc1cccc(-c2ccc([C@H]3[C@H]4CN(C(=O)Cc5ccccn5)CC(=O)N4[C@H]3CO)cc2)c1,.,.,-3,5,-8,18
CCn1cc(C(=O)O)c(=O)c2cnc(N3CCN(C(=S)NC(=O)c4ccc(OC)cc4)CC3)nc21,0,-4,29*,-1,0,3
CCCN1C[C@@H](C)[C@H](OC)CN(C)C(=O)c2ccc(NC(=O)Nc3cccc(F)c3)cc2OC[C@@H]1C,.,.,18*,-1,-1,-3
COc1ccc(-c2csc(NC(=O)C3CSC4(C)CCC(=O)N34)n2)cc1 (centres undefined),1,3,-3,1,-17,0
O=C(N[C@H]1C=C[C@H](CC(=O)N2CCc3ccccc3C2)O[C@H]1CO)C1CC1,.,.,3,.,55,13
